Activity calls are given as the source filed them. The rule behind the calls is not given here.
How the values were obtained:
[1] = target: Centrosomal protein 43/RET (Homo sapiens) (UniProt P07949+O95684); assay: Inhibition of FGFR1OP/RET isoform 9 (unknown origin) expressed in mouse NIH/3T3 cells assessed as reduction in RET phosphorylation at Y905 residue at 1 to 100 nM measured after 2 hrs by Western blot analysis; assay type: cell-based
Summary of the method: (§1)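 Serum-starved RAT1 (RET point mutants) or NIH3T3 (RET rearrangements) cells expressing short RET-9 isoform, treated 2 h; 50 μg total lysate immunoblotted with anti-phospho-Y1062 and anti-phospho-Y905 RET antibodies, normalized to total RET; ECL detection. Compound from 50 mM DMSO stock diluted in growth medium.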

[2] = tested on: Proto-oncogene tyrosine-protein kinase receptor Ret (Homo sapiens), P07949 [C634W]; assay: Inhibition of Ret isoform 9 C634W mutant in human TT cells assessed as reduction in phosphorylation at Y1062 residue at 0.3 to 30 nM measured after 2 hrs by Western blot analysis; assay type: cell-based
Homo sapiens = species: Homo sapiens; assay: Effect on MAPK phosphorylation in RET deficient human Nthy-ori 3-1 cells at 1 to 100 nM measured after 2 hrs by western blot analysis
[3] = tested on: GTPase HRas (Homo sapiens), P01112 [G12V]; assay: Inhibition of HRAS G12V mutant (unknown origin) expressed in mouse NIH/3T3 cells assessed as reduction in MAPK phosphorylation up to 100 nM measured after 2 hrs by Western blot analysis; assay type: cell-based
GTPase HRas (Homo sapiens), P01112 [G12V], sequence (P01112 whole entry G12V, canonical isoform): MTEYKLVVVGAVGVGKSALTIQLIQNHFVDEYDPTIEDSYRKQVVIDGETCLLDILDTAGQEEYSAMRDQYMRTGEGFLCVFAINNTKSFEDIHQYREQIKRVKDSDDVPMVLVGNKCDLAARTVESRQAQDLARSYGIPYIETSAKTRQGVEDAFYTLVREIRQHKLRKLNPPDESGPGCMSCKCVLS

Mus musculus [4] = assay: In vivo inhibition of RET isoform 9 C634Y mutant transfected in mouse NIH/3T3 cells implanted BALB/c nu/nu mouse assessed as reduction in SHC phosphorylation in tumor at 1 mg/kg, po administered once daily via gavage for 3 days measured 3 hrs post-last dose by Western blot analysis
[5] = tested on: Proto-oncogene tyrosine-protein kinase receptor Ret (Homo sapiens), P07949 [V804L]; assay: Inhibition of RET isoform 9 V804L mutant (unknown origin) expressed in rat Rat1 assessed as reduction in RET phosphorylation at Y905 residue at 1 to 100 nM measured after 2 hrs by Western blot analysis; assay type: cell-based; summary of the method: as §1
Proto-oncogene tyrosine-protein kinase receptor Ret (Homo sapiens), P07949 [V804L], sequence (P07949 whole entry V804L, canonical isoform): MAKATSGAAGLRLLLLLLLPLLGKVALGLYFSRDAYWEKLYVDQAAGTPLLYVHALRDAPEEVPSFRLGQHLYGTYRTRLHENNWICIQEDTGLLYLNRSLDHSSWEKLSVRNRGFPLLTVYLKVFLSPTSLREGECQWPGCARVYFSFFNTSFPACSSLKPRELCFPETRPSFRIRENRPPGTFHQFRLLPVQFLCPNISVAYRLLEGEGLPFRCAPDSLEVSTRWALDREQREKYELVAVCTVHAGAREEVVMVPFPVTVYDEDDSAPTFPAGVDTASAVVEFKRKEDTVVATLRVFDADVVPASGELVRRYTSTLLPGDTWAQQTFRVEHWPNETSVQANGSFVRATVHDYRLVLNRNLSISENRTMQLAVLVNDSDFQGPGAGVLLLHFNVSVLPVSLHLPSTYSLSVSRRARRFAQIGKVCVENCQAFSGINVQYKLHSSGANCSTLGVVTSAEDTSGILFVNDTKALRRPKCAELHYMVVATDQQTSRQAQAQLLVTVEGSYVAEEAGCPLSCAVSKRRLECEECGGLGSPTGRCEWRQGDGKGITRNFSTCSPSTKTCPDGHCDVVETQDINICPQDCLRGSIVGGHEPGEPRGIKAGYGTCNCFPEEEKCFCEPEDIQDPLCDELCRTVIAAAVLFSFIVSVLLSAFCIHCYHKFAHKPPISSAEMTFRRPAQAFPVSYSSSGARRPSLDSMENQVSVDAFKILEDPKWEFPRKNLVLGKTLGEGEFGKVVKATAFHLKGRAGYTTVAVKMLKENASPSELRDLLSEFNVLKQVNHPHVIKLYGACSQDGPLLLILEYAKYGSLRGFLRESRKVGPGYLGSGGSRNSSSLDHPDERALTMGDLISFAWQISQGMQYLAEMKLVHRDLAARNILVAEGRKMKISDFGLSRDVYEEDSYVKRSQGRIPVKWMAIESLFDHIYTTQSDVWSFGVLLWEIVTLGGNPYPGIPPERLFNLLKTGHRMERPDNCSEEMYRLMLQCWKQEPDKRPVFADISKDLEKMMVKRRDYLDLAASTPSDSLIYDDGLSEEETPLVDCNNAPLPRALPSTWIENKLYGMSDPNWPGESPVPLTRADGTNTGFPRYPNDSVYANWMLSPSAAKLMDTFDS

[6] = tested on: Proto-oncogene tyrosine-protein kinase receptor Ret (Homo sapiens), P07949 [M918T]; assay: Inhibition of RET isoform 9 M918T mutant (unknown origin) expressed in rat Rat1 assessed as reduction in RET phosphorylation at Y1062 residue at 1 to 100 nM measured after 2 hrs by Western blot analysis; assay type: cell-based; summary of the method: as §1
Mus musculus [7] = assay: In vivo inhibition of RET isoform 9 C634Y mutant transfected in mouse NIH/3T3 cells implanted BALB/c nu/nu mouse assessed as reduction in RET phosphorylation at Y1062 residue at 3 mg/kg, po administered once daily via gavage for 2 days measured 3 hrs post-last dose by Western blot analysis
[8] = target: Macrophage colony-stimulating factor 1 receptor (Homo sapiens, UniProt P07333); assay: Binding affinity to wild-type human partial length CSF1R (I564 to S939 residues) expressed in bacterial expression system at 100 nM by Kinomescan method relative to control
Macrophage colony-stimulating factor 1 receptor, sequence (P07333 whole entry, the tested form may be a part): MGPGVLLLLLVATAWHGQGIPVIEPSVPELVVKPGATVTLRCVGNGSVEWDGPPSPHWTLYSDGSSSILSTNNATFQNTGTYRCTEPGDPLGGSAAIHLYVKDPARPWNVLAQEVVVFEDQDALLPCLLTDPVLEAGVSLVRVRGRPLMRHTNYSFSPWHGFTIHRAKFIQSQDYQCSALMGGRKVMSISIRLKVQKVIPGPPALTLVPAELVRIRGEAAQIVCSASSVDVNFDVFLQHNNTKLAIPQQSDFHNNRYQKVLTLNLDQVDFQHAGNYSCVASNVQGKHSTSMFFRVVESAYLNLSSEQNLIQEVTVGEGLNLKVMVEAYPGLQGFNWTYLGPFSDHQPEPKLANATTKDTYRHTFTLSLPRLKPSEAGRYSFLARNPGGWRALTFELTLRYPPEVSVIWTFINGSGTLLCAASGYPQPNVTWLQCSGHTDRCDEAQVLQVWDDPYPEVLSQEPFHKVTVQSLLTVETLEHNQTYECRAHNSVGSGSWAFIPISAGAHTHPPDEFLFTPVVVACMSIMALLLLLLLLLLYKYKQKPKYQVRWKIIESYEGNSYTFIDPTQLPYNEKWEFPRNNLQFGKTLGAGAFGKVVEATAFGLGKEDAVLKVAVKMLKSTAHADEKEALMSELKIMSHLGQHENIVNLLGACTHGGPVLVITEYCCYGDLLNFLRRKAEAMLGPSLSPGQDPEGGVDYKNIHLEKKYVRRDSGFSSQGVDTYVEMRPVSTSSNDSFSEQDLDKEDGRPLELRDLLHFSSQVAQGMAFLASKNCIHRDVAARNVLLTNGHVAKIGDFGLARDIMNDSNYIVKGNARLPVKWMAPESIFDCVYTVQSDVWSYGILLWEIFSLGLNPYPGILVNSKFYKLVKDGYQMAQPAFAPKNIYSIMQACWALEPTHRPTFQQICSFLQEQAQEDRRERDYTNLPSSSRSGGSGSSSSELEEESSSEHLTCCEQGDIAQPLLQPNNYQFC

[9] = target: Proto-oncogene tyrosine-protein kinase receptor Ret (Homo sapiens, UniProt P07949); assay: Binding affinity to recombinant phosphorylated RET kinase domain (705 to 1013 residues) (unknown origin) expressed in baculovirus infected Sf9 insect cells assessed as change in melting temperature at 40 uM measured over 240 mins by sypro orange dye based thermal shift assay
Proto-oncogene tyrosine-protein kinase receptor Ret, sequence (P07949 whole entry, the tested form may be a part, canonical isoform): as the sequence (P07949 whole entry V804L, canonical isoform) above, with L804V counted along it

Mus musculus [10] = assay: In vivo inhibition of RET isoform 9 C634R mutant transfected in mouse NIH/3T3 cells implanted BALB/c nu/nu mouse assessed as reduction in RET phosphorylation at Y1062 residue in tumor at 1 mg/kg, po administered once daily via gavage for 3 days measured 3 hrs post-last dose by Western blot analysis; assay type: functional, organism-based
[11] = tested on: Proto-oncogene tyrosine-protein kinase receptor Ret (Homo sapiens), P07949 [C634R]; assay: Inhibition of RET isoform 9 C634R mutant (unknown origin) expressed in rat Rat1 assessed as reduction in RET phosphorylation at Y1062 residue at 3 nM measured after 2 hrs by Western blot analysis; assay type: cell-based
Proto-oncogene tyrosine-protein kinase receptor Ret (Homo sapiens), P07949 [C634R], sequence (P07949 whole entry C634R, canonical isoform): as the sequence (P07949 whole entry V804L, canonical isoform) above, with C634R, L804V counted along it
Summary of the method: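 RAT1 fibroblasts expressing RET-9 C634R, serum-starved, treated 2 h with 0.1–10.0 nM; 50 μg lysate blotted for RET pY905 and pY1062, normalized to total RET; ECL detection.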

[12] = target: Coiled-coil domain-containing protein 6/Tyrosine-protein kinase receptor RET (Homo sapiens) (UniProt P07949+Q16204); assay: Inhibition of CCDC6/RET in human LC2/ad cells assessed as reduction in MAPK phosphorylation at 0.3 to 30 nM measured after 2 hrs by Western blot analysis; assay type: cell-based

inhibition [1]: Active
inhibition [2]: Active
Activity (Homo sapiens): inactive
inhibition [3]: inactive
inhibition [5]: Active
inhibition [6]: Active
Activity [8]: > 90%
ΔTm [9]: 16 °C
inhibition [11]: 100%
inhibition [12]: inactive
SMILES: CC(C)(C)c1cc(NC(=O)Cc2ccc(-n3cnc4cc(-c5ccc(S(C)(=O)=O)cc5)ccc43)cc2)no1
inhibition (Mus musculus [4]): Active
inhibition (Mus musculus [7]): Active
inhibition (Mus musculus [10]): Active

— ChEMBL document CHEMBL4354879, “Bioisosteric Discovery of NPA101.3, a Second-Generation RET/VEGFR2 Inhibitor Optimized for Single-Agent Polypharmacology” (J Med Chem, 2020)
